Measured values as given in ChEMBL document CHEMBL1141413, “Cinnamacrins A-C, cinnafragrin D, and cytostatic metabolites with alpha-glucosidase inhibitory activity from Cinnamosma macrocarpa” (J Nat Prod, 2007).
≈ marks a conversion by molar mass, not a printed value. Calls of active or inactive are those of the source. No cut-off for these calls is given here.

Columns and labels:
[1] = target: Maltase-glucoamylase (Homo sapiens) (UniProt O43451); assay: Inhibition of alpha-glucosidase in 1.20 mg/200 uL
Human alphaherpesvirus 1 [2] = assay: Antiviral activity against HSV1 TK KOS ACVr; format: functional; settings: Human alphaherpesvirus 1, TK KOS ACVr
Procedure, shortened: (§1)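 Antiviral test in E6SM cell cultures; the minimum inhibitory concentration is the level that reduces virus-induced cytopathogenicity by 50%.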

[3] = Cytotoxicity against E6SM cells; format: cell-based; settings: human, read-out: MIC
Procedure, shortened: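 Microscopic scoring of E6SM cell cultures; minimal cytotoxic concentration is the concentration causing a detectable alteration of normal cell morphology.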

Vaccinia virus = assay: Antiviral activity against vaccinia virus; format: functional; settings: Orthopoxvirus vaccinia; procedure, shortened: as §1
Human alphaherpesvirus 1 [4] = assay: Antiviral activity against HSV1 KOS; format: functional; settings: Human alphaherpesvirus 1, KOS; procedure, shortened: as §1
Human alphaherpesvirus 2 = assay: Antiviral activity against HSV2 G; format: functional; settings: Human alphaherpesvirus 2, G
Procedure, shortened: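 Virus-induced cytopathogenicity in E6SM cell cultures; value is the concentration needed to reduce cytopathogenicity by 50%.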

[5] = tested on: Vesicular stomatitis virus; assay: Antiviral activity against VSV; format: functional
Procedure, shortened: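 Tested in both E6SM and HeLa cell cultures; the minimum inhibitory concentration is the level that reduces virus-induced cytopathogenicity by 50%.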

[6] = Cytostatic activity against mouse L1210/0 cells; format: functional, cell-based
Procedure, shortened: (§2)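 Tumour cell proliferation assay; IC50 is the compound concentration that inhibits cell proliferation by 50%.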

CCRF-CEM = assay: Cytostatic activity against human CEM/0 cells; format: functional, cell-based; procedure, shortened: as §2
Coxsackievirus B4 = assay: Antiviral activity against CV B4; format: functional; settings: Enterovirus B
Procedure, shortened: (§3)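 Antiviral test in HeLa cell cultures; the minimum inhibitory concentration is the level that reduces virus-induced cytopathogenicity by 50%.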

[7] = Cytotoxicity against HeLa cells; format: cell-based; settings: human, read-out: MIC
Procedure, shortened: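 HeLa cell cultures examined by microscopy; the minimal cytotoxic concentration is the level that causes a microscopically detectable alteration of normal cell morphology.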

[8] = tested on: Respiratory syncytial virus; assay: Antiviral activity against RSV; format: functional; settings: human respiratory syncytial virus; procedure, shortened: as §3
MOLT-4 = assay: Cytostatic activity against human Molt4/C8 cells; format: functional, cell-based; procedure, shortened: as §2

Maltase-glucoamylase (Homo sapiens), sequence (O43451 whole entry, looked up): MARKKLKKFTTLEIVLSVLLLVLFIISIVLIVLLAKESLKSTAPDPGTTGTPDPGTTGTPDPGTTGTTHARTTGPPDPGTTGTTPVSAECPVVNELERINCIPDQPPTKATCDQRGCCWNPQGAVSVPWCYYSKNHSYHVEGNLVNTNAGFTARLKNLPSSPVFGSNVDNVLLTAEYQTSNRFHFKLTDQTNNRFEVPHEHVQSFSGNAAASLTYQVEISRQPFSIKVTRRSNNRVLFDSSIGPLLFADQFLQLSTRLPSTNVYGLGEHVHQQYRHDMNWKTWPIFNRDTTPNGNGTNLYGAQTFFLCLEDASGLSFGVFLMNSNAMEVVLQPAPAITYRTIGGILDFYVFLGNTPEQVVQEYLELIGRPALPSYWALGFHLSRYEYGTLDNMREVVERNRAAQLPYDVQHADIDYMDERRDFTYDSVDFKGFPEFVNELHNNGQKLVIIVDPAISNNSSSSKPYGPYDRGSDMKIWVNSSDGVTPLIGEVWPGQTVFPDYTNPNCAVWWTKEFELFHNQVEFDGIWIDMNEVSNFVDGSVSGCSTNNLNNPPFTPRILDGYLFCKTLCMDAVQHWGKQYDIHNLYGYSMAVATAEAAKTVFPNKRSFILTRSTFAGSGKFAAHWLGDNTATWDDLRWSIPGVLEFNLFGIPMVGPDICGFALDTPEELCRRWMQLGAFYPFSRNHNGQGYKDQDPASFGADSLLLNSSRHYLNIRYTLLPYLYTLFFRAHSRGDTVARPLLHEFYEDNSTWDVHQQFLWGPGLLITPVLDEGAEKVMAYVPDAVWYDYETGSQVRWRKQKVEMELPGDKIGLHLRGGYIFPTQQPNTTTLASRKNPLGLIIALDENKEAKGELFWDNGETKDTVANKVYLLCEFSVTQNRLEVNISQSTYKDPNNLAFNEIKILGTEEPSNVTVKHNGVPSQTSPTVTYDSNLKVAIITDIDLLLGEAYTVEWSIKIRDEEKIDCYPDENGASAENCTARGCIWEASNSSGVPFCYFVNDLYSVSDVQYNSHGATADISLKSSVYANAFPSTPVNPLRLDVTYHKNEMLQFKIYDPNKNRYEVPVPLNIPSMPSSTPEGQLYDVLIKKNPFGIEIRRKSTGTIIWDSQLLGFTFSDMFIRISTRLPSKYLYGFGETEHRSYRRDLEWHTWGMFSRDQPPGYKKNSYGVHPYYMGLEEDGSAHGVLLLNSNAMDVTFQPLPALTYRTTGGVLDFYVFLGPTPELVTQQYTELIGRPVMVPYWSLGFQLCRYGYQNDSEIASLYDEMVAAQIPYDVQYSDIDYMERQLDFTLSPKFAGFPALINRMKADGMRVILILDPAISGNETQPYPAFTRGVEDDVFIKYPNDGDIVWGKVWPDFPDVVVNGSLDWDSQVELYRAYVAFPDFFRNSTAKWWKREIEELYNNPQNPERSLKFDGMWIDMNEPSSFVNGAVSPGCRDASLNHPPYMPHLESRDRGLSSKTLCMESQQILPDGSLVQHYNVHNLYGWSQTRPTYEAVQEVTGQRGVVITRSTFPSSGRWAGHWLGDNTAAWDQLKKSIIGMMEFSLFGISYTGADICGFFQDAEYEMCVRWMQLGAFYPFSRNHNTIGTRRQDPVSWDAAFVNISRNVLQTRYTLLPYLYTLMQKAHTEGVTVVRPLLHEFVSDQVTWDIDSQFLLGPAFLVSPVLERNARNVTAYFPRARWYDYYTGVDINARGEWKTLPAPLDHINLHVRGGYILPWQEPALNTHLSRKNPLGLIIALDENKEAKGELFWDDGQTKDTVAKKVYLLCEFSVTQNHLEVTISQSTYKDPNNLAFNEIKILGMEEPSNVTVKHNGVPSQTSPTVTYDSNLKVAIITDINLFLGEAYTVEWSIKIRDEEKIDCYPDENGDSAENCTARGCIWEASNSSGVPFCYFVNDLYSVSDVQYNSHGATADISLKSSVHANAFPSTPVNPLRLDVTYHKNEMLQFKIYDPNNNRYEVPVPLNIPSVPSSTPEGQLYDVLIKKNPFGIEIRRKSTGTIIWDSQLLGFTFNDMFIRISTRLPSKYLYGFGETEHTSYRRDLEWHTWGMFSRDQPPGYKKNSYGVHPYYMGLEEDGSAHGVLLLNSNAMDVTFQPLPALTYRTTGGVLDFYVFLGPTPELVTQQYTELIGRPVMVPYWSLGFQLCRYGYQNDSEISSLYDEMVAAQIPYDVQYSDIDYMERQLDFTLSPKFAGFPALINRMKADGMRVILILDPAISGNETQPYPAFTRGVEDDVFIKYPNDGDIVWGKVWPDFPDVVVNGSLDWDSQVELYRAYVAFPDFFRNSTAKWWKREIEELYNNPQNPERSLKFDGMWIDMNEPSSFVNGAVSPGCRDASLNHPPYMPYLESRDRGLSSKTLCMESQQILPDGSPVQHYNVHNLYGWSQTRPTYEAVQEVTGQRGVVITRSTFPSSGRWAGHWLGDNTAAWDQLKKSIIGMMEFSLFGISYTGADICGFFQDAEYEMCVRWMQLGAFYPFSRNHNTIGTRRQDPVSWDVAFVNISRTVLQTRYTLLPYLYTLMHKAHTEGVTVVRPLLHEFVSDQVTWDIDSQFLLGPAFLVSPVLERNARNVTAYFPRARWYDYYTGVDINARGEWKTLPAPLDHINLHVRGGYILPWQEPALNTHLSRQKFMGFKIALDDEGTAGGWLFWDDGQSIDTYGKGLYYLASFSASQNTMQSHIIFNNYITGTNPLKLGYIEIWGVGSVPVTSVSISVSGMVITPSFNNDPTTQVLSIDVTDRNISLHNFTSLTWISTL

With `CC(=O)OC1=CC2=C(COC2=O)[C@@]2(C)CCCC(C)(C)[C@H]12` the Activity [1] was “inactive”.
For `CC(=O)O[C@@H]1C=C([C@@H]2O[C@@H]3O[C@H](O)C4=C[C@@H](OC(C)=O)[C@H]5C(C)(C)CCC[C@]5(C)[C@]43O2)[C@](O)(C=O)[C@@]2(C)CCCC(C)(C)[C@H]12`, the Activity [1] was “inactive”.
In the case of `CC(=O)O[C@@H]1C=C2C3OC4OC5OC(O[C@@]24[C@@]2(C)CCCC(C)(C)[C@H]12)C1=C[C@@H](OC(C)=O)[C@H]2C(C)(C)CCC[C@]2(C)[C@]15O3`, the Activity [1] is reported as “inactive”.
For `CC(=O)O[C@@H]1[C@@H](O[C@H]2O[C@@H]3O[C@H](C4=C[C@@H](OC(C)=O)[C@H]5C(C)(C)CCC[C@]5(C)[C@@]4(O)C=O)O[C@@]34C2=C[C@@H](OC(C)=O)[C@H]2C(C)(C)CCC[C@@]24C)C2=C(C(=O)OC2)[C@@]2(C)CCCC(C)(C)[C@H]12`, the Activity [1] was “inactive”.
With `CC(=O)O[C@@H]1[C@H]([C@@H]2C3=C(C(=O)OC3)[C@@]3(C)CCCC(C)(C)[C@@H]3[C@@H]2OC(C)=O)C2=C(C(=O)OC2)[C@@]2(C)CCCC(C)(C)[C@H]12` the Activity [1] was “inactive”.
For `CC(C)=CCC/C(C)=C/CC/C(C)=C/CC[C@]1(C)CCc2cc(O)cc(C)c2O1`, the Activity [1] was “inactive”.
With `CC1(C)CCC[C@]2(C)C3=C(C=C[C@@H]12)C(=O)OC3` the Activity [1] was “inactive”.
In the case of `CC1(C)CCC[C@]2(C)[C@H](C=O)C(C=O)=CC[C@@H]12`, the Activity [1] is reported as “inactive”.
For `CC1(C)CCC[C@]2(C)[C@H]3COC(=O)C3=CC[C@@H]12`, the Activity [1] was “inactive”.
With `CC1=C(C(=O)O)C(=O)C2=C3[C@@](C)(CCC[C@]13C)CO2` the Activity [1] was “inactive”.
Work on `COC1O[C@H]2O[C@H](C3=C[C@@H](OC(C)=O)[C@H]4C(C)(C)CCC[C@]4(C)[C@@]3(O)C=O)O[C@@]23C1=C[C@@H](OC(C)=O)[C@H]1C(C)(C)CCC[C@@]13C` (stereo partly drawn) yielded an inhibition [1] of 26.5%.
With `OC[C@H]1NC[C@H](O)[C@@H](O)[C@@H]1O` the inhibition [1] was 100%.
With `Nc1nc2c(ncn2COCCO)c(=O)[nH]1` [ACYCLOVIR] the MIC (Human alphaherpesvirus 1 [2]) was 60 µM (≈ 13.5 µg/mL), the MCC [3] was over 500000 nM and the MIC (Vaccinia virus) was over 500 µM. It also gave an MIC (Human alphaherpesvirus 1 [4]) of 0.48 µM (≈ 0.108 µg/mL), an MIC (Human alphaherpesvirus 2) of 0.48 µM (≈ 0.108 µg/mL) and an MIC [5] of over 500 µM.
`CC(=O)O[C@@H]1C=C(C2O[C@@H]3OC(O)C4=C[C@@H](OC(C)=O)[C@H]5C(C)(C)CCC[C@]5(C)[C@]43O2)[C@](O)(C=O)[C@@]2(C)CCCC(C)(C)[C@H]12` (stereo partly drawn) [CAPSICODENDRIN] gave an IC50 [6] of 1.21 µM, an MIC (Human alphaherpesvirus 1 [2]) of over 1.03 µM and an IC50 (CCRF-CEM) of 0.86 µM. It also gave an MIC (Coxsackievirus B4) of over 1.03 µM, an MCC [3] of at least 1030 nM and an MIC (Vaccinia virus) of over 1.03 µM. The MIC (Human alphaherpesvirus 1 [4]) was over 1.03 µM, the MCC [7] was 5.16 µM and the MIC [8] was over 1.03 µM. It also gave an MIC (Human alphaherpesvirus 2) of over 1.03 µM, an IC50 (MOLT-4) of 0.94 µM and an MIC [5] of over 1.03 µM. It also gave an inhibition [1] of 89.4%.
Work on `CC(=O)O[C@@H]1C=C(C=O)[C@](O)(C=O)[C@@]2(C)CCCC(C)(C)[C@H]12` [CINNAMODIAL] yielded an IC50 [6] of 0.58 µM, an MIC (Human alphaherpesvirus 1 [2]) of over 2.06 µM and an IC50 (CCRF-CEM) of 1.61 µM. It also gave an MIC (Coxsackievirus B4) of over 2.06 µM, an MCC [3] of at least 2060 nM and an MIC (Vaccinia virus) of over 2.06 µM. For the same compound, the MIC (Human alphaherpesvirus 1 [4]) was over 2.06 µM, the MCC [7] was 10.3 µM and the MIC [8] was over 2.06 µM. For the same compound, the MIC (Human alphaherpesvirus 2) was over 2.06 µM, the IC50 (MOLT-4) was 1.51 µM and the MIC [5] was over 2.06 µM. For the same compound, the inhibition [1] was 78.2%.
Compound `NC(=O)c1ncn([C@@H]2O[C@H](CO)[C@@H](O)[C@H]2O)n1` [RIBAVIRIN] has an MIC (Coxsackievirus B4) of over 500 µM, an MCC [7] of over 500 µM and an MIC [8] of 60 µM (≈ 14.7 µg/mL). It also gave an MIC [5] of 300 µM (≈ 73.3 µg/mL).
